Assay [1] is described as follows: inhibition of MAGL up to 10 uM. In outline: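 MAGL set up like the FAAH assay, using pyrene-labelled substrate 1,3-dihydroxypropan-2-yl 4-pyren-1-ylbutanoate; product measured by RP-HPLC with fluorescence detection; highest test concentration 10 μM.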
In assay [2] the target is T1, Fatty-acid amide hydrolase 1 (Rattus norvegicus) (UniProt P97612).
T1 sequence (whole entry): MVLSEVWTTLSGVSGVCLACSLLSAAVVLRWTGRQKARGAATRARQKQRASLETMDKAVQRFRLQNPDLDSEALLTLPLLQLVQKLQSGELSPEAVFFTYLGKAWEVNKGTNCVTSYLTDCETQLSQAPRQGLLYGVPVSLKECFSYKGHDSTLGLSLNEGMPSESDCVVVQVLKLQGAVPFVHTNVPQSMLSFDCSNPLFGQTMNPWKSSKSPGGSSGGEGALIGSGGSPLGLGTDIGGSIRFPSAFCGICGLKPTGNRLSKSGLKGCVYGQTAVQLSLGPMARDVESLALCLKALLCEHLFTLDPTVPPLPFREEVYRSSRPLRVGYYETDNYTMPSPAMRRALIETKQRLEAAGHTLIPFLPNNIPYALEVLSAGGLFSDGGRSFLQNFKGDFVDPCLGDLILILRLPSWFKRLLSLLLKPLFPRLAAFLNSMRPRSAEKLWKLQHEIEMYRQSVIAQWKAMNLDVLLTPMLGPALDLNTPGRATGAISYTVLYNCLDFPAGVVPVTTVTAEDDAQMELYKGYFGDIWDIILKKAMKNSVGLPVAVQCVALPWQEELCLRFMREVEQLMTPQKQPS
The assay can be described thus: Inhibition of FAAH from rat brain microsomes at 10 uM by RP-HPLC. The gist of the method:
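Rat brain microsomes as FAAH source; substrate N-(2-hydroxyethyl)-4-pyren-1-ylbutanamide 100 μM solubilized with Triton X-100 0.2%. Incubated 45 min, then stopped with acetonitrile/methanol plus internal standard 6-pyren-1-ylhexanoic acid. Released 4-pyren-1-ylbutanoic acid quantified directly by RP-HPLC with fluorescence (ex 340, em 380 nm), with vs without inhibitor. Inhibitor max 10 μM; IC50 means of at least two independent determinations.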

For assay [3], the target named is T2, Cytosolic phospholipase A2 (Homo sapiens, UniProt P47712).
T2 sequence (P47712 whole entry): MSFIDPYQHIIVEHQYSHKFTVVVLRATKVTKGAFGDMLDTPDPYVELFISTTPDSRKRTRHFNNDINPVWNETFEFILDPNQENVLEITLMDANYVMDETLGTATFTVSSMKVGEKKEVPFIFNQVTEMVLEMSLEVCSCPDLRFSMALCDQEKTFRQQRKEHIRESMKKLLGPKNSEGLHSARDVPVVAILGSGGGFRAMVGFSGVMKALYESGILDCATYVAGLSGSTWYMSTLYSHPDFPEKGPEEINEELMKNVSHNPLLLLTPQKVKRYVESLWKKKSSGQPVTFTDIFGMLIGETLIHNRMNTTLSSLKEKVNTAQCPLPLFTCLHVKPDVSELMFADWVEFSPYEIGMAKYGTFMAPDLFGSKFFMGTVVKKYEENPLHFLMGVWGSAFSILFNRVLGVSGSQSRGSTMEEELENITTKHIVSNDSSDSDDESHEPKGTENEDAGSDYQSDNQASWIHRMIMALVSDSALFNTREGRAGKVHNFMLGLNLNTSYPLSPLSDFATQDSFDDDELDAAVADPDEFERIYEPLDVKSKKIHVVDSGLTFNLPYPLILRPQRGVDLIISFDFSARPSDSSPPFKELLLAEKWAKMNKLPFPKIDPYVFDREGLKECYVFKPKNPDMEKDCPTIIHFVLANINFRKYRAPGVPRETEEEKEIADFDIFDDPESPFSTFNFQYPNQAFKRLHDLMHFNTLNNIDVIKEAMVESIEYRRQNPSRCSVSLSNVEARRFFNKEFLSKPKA
Nature of the assay: Inhibition of cPLA2 from human platelets by RP-HPLC. In outline:
(§1)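 cPLA2α purified from human platelets; substrate sonicated covesicles of SAPC 200 μM and 1,2-dioleoyl-sn-glycerol 100 μM. Reaction 60 min, stopped with acetonitrile/methanol/0.1 M EDTA-Na2 containing 4-undecyloxybenzoic acid internal standard and NDGA. Arachidonic acid released measured by RP-HPLC, UV 200 nm, after solid-phase extraction, with vs without inhibitor; max 10 μM. IC50 means of at least two independent determinations.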

The target of assay [4] is T3, Cytosolic phospholipase A2 (Homo sapiens) (UniProt P47712).
T3 sequence (whole entry): T2 sequence (P47712 whole entry)
The assay can be described thus: Inhibition of cPLA2 from human platelets at 10 uM by RP-HPLC. In outline: as §1

Assay [5] addresses T4, Fatty-acid amide hydrolase 1 (Rattus norvegicus, UniProt P97612).
T4 sequence (P97612 whole entry): T1 sequence (whole entry)
The assay can be described thus: Inhibition of FAAH from rat brain microsomes by RP-HPLC.

Activity calls are given as the source filed them. The rule behind the calls is not given here.

Usually inhibition stands for the percentage by which the read-out fell short of the control. For orientation: IC50 means the midpoint of a concentration-inhibition curve. Lower therefore signals greater potency in that assay. For the compound `CCCCCCCCc1ccc(OCC(=O)Cn2cncc2C(=O)O)cc1`, the inhibition entry in assay [1] and in assay [2] was “inactive” throughout. Besides, in assay [3], the IC50 was greater than 10 µM. The compound further registered an inhibition in assay [4] of 18%.
In the case of `CCCCCCCCc1ccc(OCC(=O)Cn2cccn2)cc1`, the IC50 was 2 µM in assay [5] and greater than 10 µM in assay [3]. For the same compound, the inhibition entry in assay [1] is “inactive”. The same compound returned an inhibition in assay [4] of 43%.
For `CCCCCCCCc1ccc(OCC(=O)Cn2nccc2C(=O)O)cc1`, the inhibition entry in assay [1] and in assay [2] was “inactive” throughout. In addition, the IC50 in assay [3] is greater than 10 µM. Moreover, the inhibition in assay [4] is 21%.
Turning to `CCCCCCCCc1ccc(OCC(=O)Cn2ccc3cc(OC)ccc32)cc1`, the half-inhibitory concentration (IC50) in assay [5] is greater than 10 µM. Besides, the inhibition entry in assay [1] and in assay [4] was “inactive” each time. Further, the inhibition in assay [2] stood at 22%.
Turning to `CCCCCCCCc1ccc(OCC(=O)Cn2cnc3ccccc32)cc1`, the 50% inhibitory concentration (IC50) in assay [5] is 1 µM; in assay [3] it was greater than 10 µM. Further, in assay [1], the inhibition result was “inactive”. Further, in assay [4], the inhibition stood at 36%.

The values are drawn from ChEMBL document CHEMBL1157719, “1-Indol-1-yl-propan-2-ones and related heterocyclic compounds as dual inhibitors of cytosolic phospholipase A(2)alpha and fatty acid amide hydrolase” (Bioorg Med Chem, 2010).
